Test results taken from ChEMBL document CHEMBL4411332, “Deciphering the Role of Intramolecular Networking in Cholic Acid-Peptide Conjugates on the Lipopolysaccharide Surface in Combating Gram-Negative Bacterial Infections” (J Med Chem, 2019).
Converted amounts (≈) assume the structure as drawn. The source made the active and inactive calls. No cut-off for these calls is given here.

How the values were obtained:
[1] = test system: Escherichia coli; assay: Antibacterial activity against Escherichia coli by broth dilution assay; type: functional
Outline: (§1)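 MIC99 by broth-dilution assay; antibacterial and culture details are in the Supporting Information.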

[2] = test system: Escherichia coli; assay: Antibacterial activity against Escherichia coli isolate 6/23 infected in wound areas of BALB/c mouse assessed as reduction in colony forming units at 40 mg/kg dosed thrice daily for 4 days starting 6 hrs post infection and measured on day 5; type: functional, organism-based
[3] = test system: Escherichia coli; assay: Bactericidal activity against persistent form of Escherichia coli assessed as reduction in colony forming units by fluorescent based time-kill assay; type: functional, organism-based
[4] = test system: Escherichia coli; assay: Bactericidal activity against stationary form of Escherichia coli assessed as reduction in colony forming units by fluorescent based time-kill assay; type: functional, organism-based
[5] = test system: Escherichia coli; assay: Induction of cell membrane disruption in Escherichia coli assessed as pore network disruption by SEM assay; type: functional, organism-based
[6] = test system: Lipopolysaccharide (LPS); assay: Binding affinity to bacterial LPS by BODIPY-LPS based fluorescence assay; conditions: Bacteria
Outline: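 BODIPY-conjugated LPS aggregates titrated with compound; fluorescence increase from aggregate disintegration recorded. Mean ± SD of three replicates, unpaired two-tailed t-test.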

[7] = test system: Escherichia coli; assay: Antibiofilm activity against Escherichia coli assessed as reduction in biomass levels at 64 uM after 24 hrs by crystal violet-based assay relative to control; type: functional; parameters: scale not given: the % may be the effect or the level left
Outline: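 Pre-formed E. coli biofilms treated 24 h with varying doses; biomass quantified by crystal violet staining relative to untreated. Mean ± SD of three replicates, unpaired two-tailed t-test.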

[8] = test system: Escherichia coli; assay: Induction of cell morphology changes in Escherichia coli at 8 uM by TEM assay; type: functional, organism-based
Outline: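 E. coli treated at 8 µM, sampled at different times and imaged by transmission electron microscopy beside untreated cells.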

[9] = test system: Lipopolysaccharide (LPS); assay: Displacement of dansyl-polymyxin B from LPS of bacterial cell membrane by fluorescence spectrophotometry; conditions: Bacteria
Outline: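 Dansyl-polymyxin B–LPS complexes titrated with compound; rise in dansyl fluorescence from displacement measured. Mean ± SD of three replicates, unpaired two-tailed t-test.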

[10] = Binding affinity to DPH-doped model gram negative bacterial membrane (LPS/DPPE/DMPG lipids) assessed as increase in membrane fluidity by fluorescence anisotrophy
Outline: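 Vesicles of LPS, DPPE and DMPG doped with DPH were incubated with compound, and the change in DPH fluorescence anisotropy was recorded. Mean ± SD of three replicates, unpaired two-tailed t-test.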

[11] = test system: Escherichia coli; assay: Ratio of antimicrobial activity against Escherichia coli using 10^12 CFU/ml bacterial inoculum by broth dilution assay to antimicrobial activity against Escherichia coli by broth dilution assay; type: functional
Outline: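 MIC99 against E. coli was measured by broth dilution at a range of inoculum densities up to 10¹² CFU/mL, in four replicates. Results were expressed as fold change in MIC99 relative to the standard inoculum.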

[12] = test system: Cell membrane; assay: Binding affinity to bacterial cell membrane assessed as KA by SPR assay; type: cell membranes; conditions: Bacteria
Outline: (§2)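 Surface plasmon resonance of compound binding to bacterial membranes. K1, K2 and overall KA were calculated from the sensorgrams. Average of three replicates.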

[13] = test system: Acinetobacter baumannii; assay: Antibacterial activity against Acinetobacter baumannii isolate 1/303 by broth dilution assay; type: functional
[14] = test system: Escherichia coli; assay: Antibacterial activity against Escherichia coli isolate 6/23 by broth dilution assay; type: functional
[15] = test system: Escherichia coli; assay: Bactericidal activity against Escherichia coli assessed as reduction in colony forming units at 1 times MIC99 concentration after 6 hrs by fluorescent based time-kill assay; type: functional, organism-based
[16] = test system: Klebsiella pneumoniae; assay: Antibacterial activity against Klebsiella pneumoniae isolate 8/407 by broth dilution assay; type: functional
[17] = test system: Klebsiella pneumoniae; assay: Antibacterial activity against Klebsiella pneumoniae isolate 7/47 by broth dilution assay; type: functional
[18] = test system: Acinetobacter baumannii; assay: Antibacterial activity against Acinetobacter baumannii by broth dilution assay; type: functional; outline: as §1
[19] = test system: Escherichia coli; assay: Antibiofilm activity against Escherichia coli assessed as reduction in colony forming units at 64 uM after 24 hrs by crystal violet-based assay relative to control; type: functional
[20] = test system: Acinetobacter baumannii; assay: Antibacterial activity against Acinetobacter baumannii isolate 5/412 by broth dilution assay; type: functional
[21] = test system: Escherichia coli; assay: Antibacterial activity against Escherichia coli isolate 9/203 by broth dilution assay; type: functional
[22] = test system: Escherichia coli; assay: Antimicrobial activity against compound-pre-treated Escherichia coli by broth dilution assay based drug resistance development assay; type: functional, organism-based
Outline: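 E. coli pre-treated with compound, then MIC₉₉ redetermined by broth-dilution assay in four replicates; reported as fold change in MIC₉₉ relative to starting value to assess resistance development.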

[23] = test system: Escherichia coli; assay: Bactericidal activity against Escherichia coli assessed as reduction in colony forming units at 4 times MIC99 concentration after 90 mins by fluorescent based time-kill assay
[24] = test system: Escherichia coli; assay: Induction of membrane permeabilization in Escherichia coli at 8 uM after 40 mins by NPN-fluorescence based assay; type: organism-based; conditions: Cell membrane
Outline: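 NPN-stained E. coli incubated with compound at 8 µM; outer-membrane permeabilization followed as NPN fluorescence over time. Average of three replicates.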

[25] = test system: Cell membrane; assay: Binding affinity to bacterial cell membrane assessed as Kd1 by SPR assay; type: cell membranes; conditions: Bacteria; outline: as §2
[26] = test system: Cell membrane; assay: Binding affinity to bacterial cell membrane assessed as Kd2 by SPR assay; type: cell membranes; conditions: Bacteria; outline: as §2
[27] = test system: Escherichia coli; assay: Antibiofilm activity against Escherichia coli assessed as biofilm thickness after 24 hrs (reference value: >8 micrometer); type: functional
Outline: (§3)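 Treated E. coli biofilms stained with SYTO9 (all cells) and PI (dead cells) and imaged by confocal laser scanning microscopy. Biofilm thickness quantified against untreated. Mean ± SD of three replicates, unpaired two-tailed t-test.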

[28] = Critical micellar concentration of the compound; type: physicochemical
[29] = test system: Escherichia coli; assay: Induction of membrane permeabilization in Escherichia coli by SYTO9-PI staining based fluorescence microscopy; type: organism-based; conditions: Cell membrane
[30] = test system: Klebsiella pneumoniae; assay: Antibacterial activity against Klebsiella pneumoniae isolate 12823 by broth dilution assay; type: functional
[31] = test system: Acinetobacter baumannii; assay: Antibacterial activity against Acinetobacter baumannii isolate 5/321 by broth dilution assay; type: functional
[32] = test system: Escherichia coli; assay: Antibacterial activity against Escherichia coli isolate 6/27 by broth dilution assay; type: functional
[33] = test system: Acinetobacter baumannii; assay: Antibacterial activity against Acinetobacter baumannii isolate 4/307 by broth dilution assay; type: functional
[34] = test system: Escherichia coli; assay: Induction of cell membrane disruption in Escherichia coli assessed as extracellular architecture disruption by SEM assay; type: functional, organism-based
[35] = test system: Klebsiella pneumoniae; assay: Antibacterial activity against Klebsiella pneumoniae isolate 8/307 by broth dilution assay; type: functional
[36] = test system: Escherichia coli; assay: Antibiofilm activity against Escherichia coli assessed as reduction in biomass levels after 24 hrs by SYT09-propidium iodide based confocal microscopy; type: functional, organism-based; outline: as §3
[37] = test system: Escherichia coli; assay: Antibiofilm activity against Escherichia coli assessed as reduction in colony forming units after 24 hrs by crystal violet-based assay; type: functional, organism-based
[38] = test system: Escherichia coli; assay: Antibiofilm activity against Escherichia coli isolate 6/23 exposed to compound-coated catheters assessed as reduction in colony forming units incubated for 3 days; type: functional, organism-based
[39] = test system: Escherichia coli; assay: Antibiofilm activity against Escherichia coli after 24 hrs by propidium iodide uptake based FACS analysis; type: functional, organism-based
[40] = Selectivity index, ratio of HC50 for human RBC to MIC99 for Escherichia coli; type: toxicity; conditions: human red blood cells (RBC), read-out: Selectivity Index
[41] = test system: Escherichia coli; assay: Antibacterial activity against Escherichia coli isolate 9/44 by broth dilution assay; type: functional
[42] = test system: Escherichia coli; assay: Antibacterial activity against Escherichia coli XEN 14 infected in wound areas of BALB/C mouse assessed as reduction in bacterial load at 40 mg/kg administered thrice daily for 4 days starting 6 hrs post infection and measured on day 5 by bioluminescence imaging analysis; type: functional, organism-based
[43] = test system: Acinetobacter baumannii; assay: Antibacterial activity against Acinetobacter baumannii isolate 4/202 by broth dilution assay; type: functional
[44] = test system: Escherichia coli; assay: Induction of membrane permeabilization in Escherichia coli at 8 uM after 30 mins DiSC2-fluorescence based assay; type: organism-based; conditions: Cell membrane
Outline: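 DiSC2(5)-loaded E. coli treated at 8 µM; depolarization-driven fluorescence increase followed over time. Average of three replicates.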

[45] = test system: Cell membrane; assay: Binding affinity to bacterial cell membrane assessed as Ka1 by SPR assay; type: cell membranes; conditions: Bacteria; outline: as §2
[46] = test system: Escherichia coli; assay: Antibiofilm activity against Escherichia coli isolate 6/23 infected in BALB/c mouse implanted subcutaneously with compound treated catheters followed by infection at incision site; type: functional, organism-based
[47] = test system: Escherichia coli; assay: Induction of membrane permeabilization in Escherichia coli at 32 uM by propidium iodide uptake based FACS analysis; type: organism-based; conditions: Cell membrane
Outline: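 E. coli treated at 32 µM, PI-stained, and PI-positive cells counted by flow cytometry. Mean ± SD of four replicates, unpaired two-tailed t-test.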

[48] = test system: Escherichia coli; assay: Induction of membrane permeabilization in Escherichia coli in presence of 1.9 to 1000 ug/ml LPS by propidium iodide uptake based FACS analysis; type: organism-based; conditions: Cell membrane
Outline: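 E. coli was treated with compound in the presence of graded LPS and stained with propidium iodide. The percentage of PI-positive cells was measured by flow cytometry.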

[49] = test system: Cell membrane; assay: Binding affinity to bacterial cell membrane assessed as K1 by SPR assay; type: cell membranes; conditions: Bacteria; outline: as §2
[50] = Selectivity index, ratio of IC50 for human A549 cells to MIC99 for Escherichia coli; type: toxicity; conditions: read-out: Selectivity Index
[51] = test system: Escherichia coli; assay: Antibacterial activity against Escherichia coli isolate 6/38 by broth dilution assay; type: functional
[52] = test system: Klebsiella pneumoniae; assay: Antibacterial activity against Klebsiella pneumoniae by broth dilution assay; type: functional; outline: as §1
[53] = test system: Cell membrane; assay: Binding affinity to bacterial cell membrane assessed as K2 by SPR assay; type: cell membranes; conditions: Bacteria; outline: as §2

C[C@H](CCC(=O)OCc1ccccc1)[C@H]1CC[C@H]2[C@@H]3[C@H](OC(=O)CNC(=O)[C@@H](N)Cc4ccccc4)C[C@@H]4C[C@H](OC(=O)CNC(=O)[C@@H](N)Cc5ccccc5)CC[C@]4(C)[C@H]3C[C@H](OC(=O)CNC(=O)[C@@H](N)Cc3ccccc3)[C@]12C
MIC99 [1]: inactive

CC(C)C[C@H](N)C(=O)NCC(=O)O[C@@H]1CC[C@@]2(C)[C@@H](C1)C[C@@H](OC(=O)CNC(=O)[C@@H](N)CC(C)C)[C@@H]1[C@@H]2C[C@H](OC(=O)CNC(=O)[C@@H](N)CC(C)C)[C@]2(C)[C@@H]([C@H](C)CCC(=O)OCc3ccccc3)CC[C@@H]12
MIC99 [1]: 8 to 128 µM (≈ 8.07 to 129 µg/mL)

CC1(C)S[C@@H]2[C@H](NC(=O)[C@H](N)c3ccccc3)C(=O)N2[C@H]1C(=O)O
Activity [2]: inactive | Activity [3]: inactive | Activity [4]: inactive

CSCC[C@H](N)C(=O)NCC(=O)O[C@@H]1CC[C@@]2(C)[C@@H](C1)C[C@@H](OC(=O)CNC(=O)[C@@H](N)CCSC)[C@@H]1[C@@H]2C[C@H](OC(=O)CNC(=O)[C@@H](N)CCSC)[C@]2(C)[C@@H]([C@H](C)CCC(=O)OCc3ccccc3)CC[C@@H]12
MIC99 [1]: 8 to 128 µM (≈ 8.51 to 136 µg/mL)

CC(C)[C@H](N)C(=O)NCC(=O)O[C@@H]1CC[C@@]2(C)[C@@H](C1)C[C@@H](OC(=O)CNC(=O)[C@@H](N)C(C)C)[C@@H]1[C@@H]2C[C@H](OC(=O)CNC(=O)[C@@H](N)C(C)C)[C@]2(C)[C@@H]([C@H](C)CCC(=O)OCc3ccccc3)CC[C@@H]12.Cl.Cl.Cl
Activity [5]: Active | Activity [6]: Active | Activity [7]: 90% | Activity [8]: Active | inhibition [9]: Active | Activity [2]: Active | Activity [10]: Active | Activity [3]: Active | Ratio [11]: 2 | KA [12]: 9.6 ×10⁷ /M | MIC99 [13]: 16 µM | MIC99 [14]: 8 µM | Activity [15]: inactive | MIC99 [16]: 8 µM | MIC99 [17]: 4 µM | MIC99 [18]: 16 µM | log(activity) [19]: 8 | MIC99 [20]: 4 µM | MIC99 [21]: 8 µM | Activity [22]: Active | Activity [23]: Active | Activity [24]: Active | K [25]: 6 ×10⁻² /s | K [26]: 4.19 ×10⁻⁵ /s | Activity [27]: 3 um | CMC [28]: > 100 µM | Activity [29]: Active | MIC99 [30]: 8 µM | MIC99 [31]: 4 µM | MIC99 [1]: 8 µM | MIC99 [32]: 4 µM | MIC99 [33]: 16 µM | Activity [34]: Active | MIC99 [35]: 8 µM | Activity [36]: Active | Activity [37]: Dose-dependent effect | Activity [38]: Active | Activity [39]: Active | selectivity ratio [40]: 6 to 7 | MIC99 [41]: 8 µM | Activity [42]: Active | MIC99 [43]: 8 µM | Activity [44]: Active | K [45]: 2.41 ×10⁴ /Ms | Activity [46]: Active | Activity [47]: Active | Activity [48]: inactive | Activity [4]: Active | K [49]: 4.06 ×10⁵ /M | selectivity ratio [50]: 6 to 7 | MIC99 [51]: 4 µM | MIC99 [52]: 16 µM | K [53]: 2.39 ×10² /M
